Measurements published in ChEMBL document CHEMBL1152300, “Ligand specificity of constitutive androstane receptor as probed by induced-fit docking and mutagenesis” (J Med Chem, 2008).
Values belong to the molecule of their own block, whether it stands above or below them.

How the values were obtained:
[1] = molecular target: Nuclear receptor subfamily 1 group I member 3 (Mus musculus, UniProt O35627, T350M); test: Enhancement of steroid receptor coactivator 1 binding to mouse CAR T350M mutant […] at 10 uM by yeast two-hybrid assay; format: cell-based
Method in brief: (§1)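 Yeast two-hybrid: yeast expressing wild-type or mutant mouse CAR LBD plus SRC-1 or NCoR, selected on SD medium lacking Leu and Trp. Pooled colonies treated with DMSO or test chemical for 3.5 h. β-Galactosidase normalized to cell density. SRC-1 reference: wild-type + DMSO = 100. NCoR reference: 10 µM androstenol = 100. Mean ± SD, two independent determinations, each in triplicate.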

[2] = molecular target: T1, Nuclear receptor subfamily 1 group I member 3 (Mus musculus, UniProt O35627, H213A); test: Activation of mouse CAR H213A mutant expressed in HEK293 cells at 1 uM by mammalian one-hybrid assay; format: cell-based; settings: hek293, 1 µM
Method in brief: (§2)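 GAL4 DBD fused to mouse CAR LBD (residues 118-358), wild type or point mutant, cotransfected with UASx4-tk-luc reporter and pCMVβ into HEK293 cells. Cells cultured with DMSO (0.1% v/v) or compound (final 1, 2 or 10 µM). Lysed 24 h post-transfection. Luciferase normalized to β-galactosidase, expressed relative to empty GAL4 vector (=1.0). Mean ± SD, three independent experiments.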

[3] = molecular target: T2, Nuclear receptor subfamily 1 group I member 3 (Mus musculus, UniProt O35627, N175A); test: Decrease in mouse CAR N175A mutant activation expressed in HEK293 cells at 1 uM by mammalian one-hybrid assay; format: cell-based; settings: read-out: Activity; method in brief: as §2
[4] = molecular target: T3, Nuclear receptor subfamily 1 group I member 3 (Mus musculus, UniProt O35627, T350A); test: Decrease in mouse CAR T350A mutant activation expressed in HEK293 cells at 1 uM by mammalian one-hybrid assay; format: cell-based; settings: read-out: Activity; method in brief: as §2
[5] = molecular target: T4, Nuclear receptor subfamily 1 group I member 3 (Mus musculus, UniProt O35627, F171A); test: Effect on nuclear co-repressor receptor binding to mouse CAR F171A mutant […] at 1 uM by yeast two-hybrid assay; format: cell-based
Method in brief: (§3)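 Yeast expressing wild-type or mutant mouse CAR LBD plus NCoR, selected on SD plates lacking leucine and tryptophan. Pooled colonies treated with DMSO or compound for 3.5 h. β-Galactosidase activity normalized to cell density. Reference is 10 µM androstenol (=100). Mean ± SD of two independent determinations, each in triplicate.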

[6] = molecular target: Nuclear receptor subfamily 1 group I member 3 (Mus musculus, UniProt O35627, F171L); test: Effect on steroid receptor co-activator 1 binding to mouse CAR F171L mutant […] at 1 uM by yeast two-hybrid assay; format: cell-based; settings: read-out: Activity
Method in brief: as §3, with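 “SRC-1,” for “NCoR,”, “wild-type CAR + SRC-1 with DMSO” for “10 µM androstenol”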

[7] = molecular target: T2, Nuclear receptor subfamily 1 group I member 3; test: Effect on nuclear co-repressor receptor binding to mouse CAR N175A mutant […] at 1 uM by yeast two-hybrid assay; format: cell-based; settings: read-out: Activity; method in brief: as §3
[8] = molecular target: Nuclear receptor subfamily 1 group I member 3 (Mus musculus, UniProt O35627, L253F); test: Effect on nuclear co-repressor receptor binding to mouse CAR L253F mutant […] at 1 uM by yeast two-hybrid assay; format: cell-based; settings: read-out: Activity; method in brief: as §3
[9] = molecular target: Nuclear receptor subfamily 1 group I member 3 (Mus musculus, UniProt O35627, L353A); test: Effect on nuclear co-repressor receptor binding to mouse CAR L353A mutant […] at 1 uM by yeast two-hybrid assay; format: cell-based; settings: read-out: Activity; method in brief: as §3
[10] = molecular target: T5, Nuclear receptor subfamily 1 group I member 3 (Mus musculus, UniProt O35627); test: Increase in nuclear co-repressor receptor binding to wild type mouse CAR expressed in HEK293 cells at 10 uM by yeast two-hybrid assay; settings: hek293, 10 µM
T5 sequence (O35627 whole entry): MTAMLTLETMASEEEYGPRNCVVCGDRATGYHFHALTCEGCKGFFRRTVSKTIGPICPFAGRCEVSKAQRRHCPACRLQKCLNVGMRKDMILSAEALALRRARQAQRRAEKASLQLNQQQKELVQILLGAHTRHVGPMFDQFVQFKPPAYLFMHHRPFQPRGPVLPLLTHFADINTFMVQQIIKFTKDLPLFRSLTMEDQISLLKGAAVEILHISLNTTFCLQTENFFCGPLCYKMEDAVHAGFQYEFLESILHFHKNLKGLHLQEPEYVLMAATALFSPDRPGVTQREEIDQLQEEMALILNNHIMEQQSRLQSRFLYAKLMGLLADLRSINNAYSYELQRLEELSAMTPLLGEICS

[11] = molecular target: T4, Nuclear receptor subfamily 1 group I member 3; test: Decrease in nuclear co-repressor receptor binding to mouse CAR F171A mutant […] at 10 uM by yeast two-hybrid assay; format: cell-based; settings: read-out: Activity; method in brief: as §3
[12] = molecular target: T6, Nuclear receptor subfamily 1 group I member 3 (Mus musculus, UniProt O35627, S251L); test: Decrease in mouse CAR S251L mutant activation expressed in HEK293 cells at 2 uM by mammalian one-hybrid assay; format: cell-based; settings: read-out: Activity
Method in brief: (§4)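 GAL4-DBD fused to mouse CAR LBD (residues 118-358), wild-type or point mutant, cotransfected with UASx4-tk-luc reporter and pCMVβ into HEK293 cells. Cells were exposed to final 1 µM, 2 µM or 10 µM test chemical, or 0.1% v/v DMSO, for 24 h after transfection. Luciferase was normalized to β-galactosidase and set against empty GAL4 vector (=1.0). Mean ± standard deviation, three independent experiments.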

[13] = molecular target: T3, Nuclear receptor subfamily 1 group I member 3; test: Decrease in mouse CAR T350A mutant activation expressed in HEK293 cells at 2 uM by mammalian one-hybrid assay; format: cell-based; settings: read-out: Activity; method in brief: as §4
[14] = molecular target: Nuclear receptor subfamily 1 group I member 3 (Mus musculus, UniProt O35627, L212A); test: Decrease in nuclear co-repressor receptor binding to mouse CAR L212A mutant […] at 2 uM by yeast two-hybrid assay; format: cell-based; settings: read-out: Activity; method in brief: as §1
[15] = molecular target: T1, Nuclear receptor subfamily 1 group I member 3; test: Enhancement of nuclear co-repressor receptor binding to mouse CAR H213A mutant […] at 2 uM by yeast two-hybrid assay; format: cell-based; method in brief: as §1
[16] = molecular target: T6, Nuclear receptor subfamily 1 group I member 3; test: Decrease in nuclear co-repressor receptor binding to mouse CAR S251L mutant […] at 2 uM by yeast two-hybrid assay; format: cell-based; set-up: scale not given: the % may be the effect or the level left; method in brief: as §1
[17] = molecular target: T7, Nuclear receptor subfamily 1 group I member 3 (Mus musculus, UniProt O35627, Y336A); test: Decrease in nuclear co-repressor receptor binding to mouse CAR Y336A mutant […] at 2 uM by yeast two-hybrid assay; format: cell-based; settings: read-out: Activity; method in brief: as §1
[18] = molecular target: T7, Nuclear receptor subfamily 1 group I member 3; test: Decrease in steroid receptor coactivator 1 binding to mouse CAR Y336A mutant […] at 2 uM by yeast two-hybrid assay; format: cell-based; settings: read-out: Activity; method in brief: as §1
[19] = molecular target: T3, Nuclear receptor subfamily 1 group I member 3; test: Decrease in nuclear co-repressor receptor binding to mouse CAR T350A mutant […] at 2 uM by yeast two-hybrid assay; format: cell-based; settings: read-out: Activity; method in brief: as §1
[20] = molecular target: T3, Nuclear receptor subfamily 1 group I member 3; test: Decrease in steroid receptor coactivator 1 binding to mouse CAR T350A mutant […] at 2 uM by yeast two-hybrid assay; format: cell-based; settings: read-out: Activity; method in brief: as §1

T3 sequence (O35627 whole entry T350A): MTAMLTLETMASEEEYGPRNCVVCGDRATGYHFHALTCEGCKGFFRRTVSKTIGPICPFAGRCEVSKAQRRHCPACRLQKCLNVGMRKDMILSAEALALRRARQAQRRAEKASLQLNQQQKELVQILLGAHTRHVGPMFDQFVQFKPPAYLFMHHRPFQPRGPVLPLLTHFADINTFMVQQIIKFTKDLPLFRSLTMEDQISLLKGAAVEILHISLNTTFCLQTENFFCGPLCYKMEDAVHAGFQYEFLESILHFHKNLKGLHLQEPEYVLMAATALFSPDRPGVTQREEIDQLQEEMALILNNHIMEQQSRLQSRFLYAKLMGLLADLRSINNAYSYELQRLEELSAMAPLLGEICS
T7 sequence (O35627 whole entry Y336A): as the sequence (O35627 whole entry T350A) above, with Y336A, A350T counted along it
T4 sequence (O35627 whole entry F171A, the tested form may be a part): as the sequence (O35627 whole entry T350A) above, with F171A, A350T counted along it
T1 sequence (O35627 whole entry H213A, the tested form may be a part): as the sequence (O35627 whole entry T350A) above, with H213A, A350T counted along it
T2 sequence (O35627 whole entry N175A): as the sequence (O35627 whole entry T350A) above, with N175A, A350T counted along it
T6 sequence (O35627 whole entry S251L, the tested form may be a part): as the sequence (O35627 whole entry T350A) above, with S251L, A350T counted along it
Sequence of Nuclear receptor subfamily 1 group I member 3 (Mus musculus, UniProt O35627, L253F) (O35627 whole entry L253F): as the sequence (O35627 whole entry T350A) above, with L253F, A350T counted along it
Sequence of Nuclear receptor subfamily 1 group I member 3 (Mus musculus, UniProt O35627, F171L) (O35627 whole entry F171L): as the sequence (O35627 whole entry T350A) above, with F171L, A350T counted along it
Sequence of Nuclear receptor subfamily 1 group I member 3 (Mus musculus, UniProt O35627, L212A) (O35627 whole entry L212A): as the sequence (O35627 whole entry T350A) above, with L212A, A350T counted along it
Sequence of Nuclear receptor subfamily 1 group I member 3 (Mus musculus, UniProt O35627, T350M) (O35627 whole entry T350M, the tested form may be a part): as the sequence (O35627 whole entry T350A) above, with A350M counted along it
Sequence of Nuclear receptor subfamily 1 group I member 3 (Mus musculus, UniProt O35627, L353A) (O35627 whole entry L353A): as the sequence (O35627 whole entry T350A) above, with A350T, L353A counted along it

Activity [1]: > 50%
SMILES: COc1ccccc1CC(CC(=O)Cc1ccccc1)OC (stereo not given)

SMILES: Clc1cnc(Oc2ccc(Oc3ncc(Cl)cc3Cl)cc2)c(Cl)c1
Activity [2]: 50%
inhibition at 1 µM [3]: < 50%
inhibition at 1 µM [4]: < 50%
Activity [5]: < 50%
activity at 1 µM [6]: < 50%
activity at 1 µM [7]: < 50%
activity at 1 µM [8]: < 50%
activity at 1 µM [9]: < 50%

SMILES: C[C@]12CC[C@@H](O)C[C@@H]1CC[C@@H]1[C@@H]2CC[C@]2(C)C=CC[C@@H]12 [ANDROSTENOL]
FC [10]: 49
inhibition at 10 µM [11]: ≥ 50%

inhibition at 2 µM [12]: < 50%
inhibition at 2 µM [13]: < 50%
inhibition at 2 µM [14]: ≥ 50%
Activity [15]: > 150%
Activity [16]: >= 50%
inhibition at 2 µM [17]: ≥ 50%
inhibition at 2 µM [18]: ≥ 50%
inhibition at 2 µM [19]: ≥ 50%
inhibition at 2 µM [20]: ≥ 50%
SMILES: Clc1ccccc1C(c1ccccc1)(c1ccccc1)n1ccnc1 [CLOTRIMAZOLE]
